Test results from ChEMBL document CHEMBL4261490, “Exploring the links between peptoid antibacterial activity and toxicity” (Medchemcomm, 2017).
In brackets after ≈: the same amount, converted by molar mass. Each block holds one compound with its values, some of them ahead of it. Square brackets hold non-standard residues; d marks the D form. Peptide text beside a SMILES is read from it. Gly(N-2-aminoethyl) = NCCNCC(=O)O; Nspe = C[C@H](NCC(=O)O)c1ccccc1; Nphe = O=C(O)CNCc1ccccc1; Nlys = NCCCCNCC(=O)O

Assays:
Staphylococcus aureus = assay: Antibacterial activity against Staphylococcus aureus 3R7089 strain Oxford/ATCC 9144 incubated for 16 hrs under shaking condition; assay type: functional; settings: 3R7089 strain Oxford/ATCC 9144, 16 h
In short: (§1)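 Broth microdilution (Andrews method) in Iso-sensitest broth. Overnight cultures are adjusted to A650 0.07 (0.5 McFarland) and diluted ten-fold. Compounds come from 5 mM DMSO stocks, 2-fold serially diluted, final 2–100 μM in a 1:1 inoculum:compound mix. Incubation is 37 °C for 16 h with shaking. MIC is the lowest concentration giving complete growth inhibition, read by absorbance; triplicate.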

[1] = Selectivity index, ratio of ED50 for human HepG2 cells to MIC for Escherichia coli K-12 W3110 ATCC 27325; assay type: toxicity; settings: read-out: Selectivity Index
[2] = Selectivity index, ratio of ED50 for human HaCaT cells to MIC for Staphylococcus aureus 3R7089 strain Oxford/ATCC 9144; assay type: toxicity; settings: read-out: Selectivity Index
[3] = Cytotoxicity against human HaCaT cells assessed as reduction in cell viability pretreated for 1 hr followed by DMEM addition measured after 24 hrs by alamar blue assay; assay type: cell-based; settings: read-out: ED50
In short: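 HaCaT keratinocytes are grown in DMEM high glucose with 10% FBS and 1% P/S and seeded at 2x10^4 cells/well 24 h before treatment. Compound dilution series run 2–100 µM (5 mM DMSO stocks) in 50 µL for 1 h, then medium is added for 24 h at 37 °C, 5% CO2. alamarBlue is read after 1 h (Ex 540/Em 620). Triplicate, ≥2 occasions; ED50 from dose-response; amphotericin B positive control.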

[4] = Selectivity index, ratio of ED50 for human HepG2 cells to MIC for Staphylococcus epidermidis clinical isolate; assay type: toxicity; settings: read-out: Selectivity Index
[5] = Selectivity index, ratio of ED50 for human HepG2 cells to MIC for Staphylococcus aureus 3R7089 strain Oxford/ATCC 9144; assay type: toxicity; settings: read-out: Selectivity Index
[6] = Selectivity index, ratio of ED50 for human HaCaT cells to MIC for Staphylococcus epidermidis clinical isolate; assay type: toxicity; settings: read-out: Selectivity Index
[7] = Cytotoxicity against human HepG2 cells assessed as reduction in cell viability pretreated for 1 hr followed by DMEM addition measured after 24 hrs by alamar blue assay; assay type: cell-based; settings: read-out: ED50
In short: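 HepG2 cells are kept in DMEM high glucose with 10% heat-inactivated FBS and 1% P/S at 37 °C, 5% CO2, and seeded at 2x10^4 cells/well one day ahead. They are exposed to compounds (100 to 3 µM, from 5 mM DMSO stocks) in 50 µL for 1 h. Medium is then added and cells incubated 24 h. alamarBlue is read after 2 h (Ex 560/Em 600). Triplicate on ≥2 occasions; ED50 from dose-response; DMSO negative control.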

[8] = tested on: Staphylococcus epidermidis; assay: Antibacterial activity against Staphylococcus epidermidis clinical isolate incubated for 16 hrs under shaking condition; assay type: functional; in short: as §1
Escherichia coli = assay: Antibacterial activity against Escherichia coli K-12 W3110 ATCC 27325 incubated for 16 hrs under shaking condition; assay type: functional; settings: K-12 substr. W3110 ATCC 27325, 16 h; in short: as §1
Pseudomonas aeruginosa = assay: Antibacterial activity against Pseudomonas aeruginosa PAO1 ATCC 15692 incubated for 16 hrs under shaking condition; assay type: functional; settings: PAO1 ATCC 15692, 16 h; in short: as §1
[9] = Selectivity index, ratio of ED50 for human HaCaT cells to MIC for Escherichia coli K-12 W3110 ATCC 27325; assay type: toxicity; settings: read-out: Selectivity Index
[10] = Selectivity index, ratio of ED50 for human HaCaT cells to MIC for Pseudomonas aeruginosa PAO1 ATCC 15692; assay type: toxicity; settings: read-out: Selectivity Index
[11] = Selectivity index, ratio of ED50 for human HepG2 cells to MIC for Pseudomonas aeruginosa PAO1 ATCC 15692; assay type: toxicity; settings: read-out: Selectivity Index
[12] = Cytotoxicity against mouse NIH/3T3 cells by MTS assay; assay type: cell-based, NIH3T3; settings: read-out: ID50 (the source's name)
[13] = Hemolytic activity against human erythrocytes measured after 1 hr; assay type: ADME, cell-based, Erythrocyte; settings: read-out: HD50

Compound: C[C@@H](c1ccccc1)N(CC(N)=O)C(=O)CN(C(=O)CN(CCN)C(=O)CN(C(=O)CN(C(=O)CNCCN)[C@@H](C)c1ccccc1)[C@@H](C)c1ccccc1)[C@@H](C)c1ccccc1
MIC (Staphylococcus aureus): > 100 µM | selectivity ratio [1]: 1 | selectivity ratio [2]: 1 | CC50 at 24 h [3]: > 100 µM | selectivity ratio [4]: 1 | selectivity ratio [5]: 1 | selectivity ratio [6]: 1 | CC50 at 24 h [7]: > 100 µM | MIC [8]: > 100 µM | MIC (Escherichia coli): > 100 µM | MIC (Pseudomonas aeruginosa): > 100 µM | selectivity ratio [9]: 1 | selectivity ratio [10]: 1 | selectivity ratio [11]: 1

MIC (Staphylococcus aureus): 2 µM (≈ 4.04 µg/mL) | MIC [8]: 2 µM (≈ 4.04 µg/mL) | MIC (Escherichia coli): 13 µM (≈ 26.3 µg/mL) | MIC (Pseudomonas aeruginosa): 13 µM (≈ 26.3 µg/mL)
Compound: N=C(N)NCCCCNCC(=O)N(CC(=O)N(CC(=O)N(CCCCNC(=N)N)CC(=O)N(CC(=O)N(CC(=O)N(CCCCNC(=N)N)CC(=O)N(CC(=O)N(CC(=O)N(CCCCNC(=N)N)CC(=O)N(CC(=O)N(CC(N)=O)Cc1cccc(F)c1)Cc1cccc(F)c1)Cc1cccc(F)c1)Cc1cccc(F)c1)Cc1cccc(F)c1)Cc1cccc(F)c1)Cc1cccc(F)c1)Cc1cccc(F)c1
selectivity ratio [1]: 2 | selectivity ratio [2]: 14 | CC50 at 24 h [3]: 28 µM | selectivity ratio [4]: 11 | selectivity ratio [5]: 11 | selectivity ratio [6]: 14 | CC50 at 24 h [7]: 21 µM | selectivity ratio [9]: 2 | selectivity ratio [10]: 2 | selectivity ratio [11]: 2

Compound: NCCNCC(=O)N(CC(=O)N(CC(=O)N(CCN)CC(=O)N(CC(=O)N(CC(N)=O)Cc1ccccc1)Cc1ccccc1)Cc1ccccc1)Cc1ccccc1 (H-[Gly(N-2-aminoethyl)][Nphe][Nphe][Gly(N-2-aminoethyl)][Nphe][Nphe]-NH2)
MIC (Staphylococcus aureus): > 100 µM | selectivity ratio [1]: 1 | selectivity ratio [2]: 1 | CC50 at 24 h [3]: > 100 µM | selectivity ratio [4]: 1 | selectivity ratio [5]: 1 | selectivity ratio [6]: 1 | CC50 at 24 h [7]: > 100 µM | MIC [8]: > 100 µM | MIC (Escherichia coli): > 100 µM | MIC (Pseudomonas aeruginosa): > 100 µM | selectivity ratio [9]: 1 | selectivity ratio [10]: 1 | selectivity ratio [11]: 1

Compound: NCCCCNCC(=O)N(CC(=O)N(CC(=O)N(CCCCN)CC(=O)N(CC(=O)N(CC(N)=O)Cc1ccccc1)Cc1ccccc1)Cc1ccccc1)Cc1ccccc1 (H-[Nlys][Nphe][Nphe][Nlys][Nphe][Nphe]-NH2)
MIC (Staphylococcus aureus): > 100 µM | selectivity ratio [1]: 1 | selectivity ratio [2]: 1 | CC50 at 24 h [3]: > 100 µM | selectivity ratio [4]: 1 | selectivity ratio [5]: 1 | selectivity ratio [6]: 1 | CC50 at 24 h [7]: > 100 µM | MIC [8]: > 100 µM | MIC (Escherichia coli): > 100 µM | MIC (Pseudomonas aeruginosa): > 100 µM | selectivity ratio [9]: 1 | selectivity ratio [10]: 1 | selectivity ratio [11]: 1

Compound: C[C@@H](c1ccccc1)N(CC(N)=O)C(=O)CN(C(=O)CN(CCCCN)C(=O)CN(C(=O)CN(C(=O)CN(CCCCN)C(=O)CN(C(=O)CN(C(=O)CN(CCCCN)C(=O)CN(C(=O)CN(C(=O)CNCCCCN)[C@@H](C)c1ccccc1)[C@@H](C)c1ccccc1)[C@@H](C)c1ccccc1)[C@@H](C)c1ccccc1)[C@@H](C)c1ccccc1)[C@@H](C)c1ccccc1)[C@@H](C)c1ccccc1 (H-[Nlys][Nspe][Nspe][Nlys][Nspe][Nspe][Nlys][Nspe][Nspe][Nlys][Nspe][Nspe]-NH2)
selectivity ratio [2]: 10 | selectivity ratio [5]: 15 | CC50 [12]: 5.1 µM | HC50 at 1 h [13]: 100 µM
